Rpn11 inh: blocks the human proteasome subunit Rpn11; O00487; human 26S proteasome, Ub4-pepOG fluorescence polarization; 20S core pre-blocked with epoxomicin; calls only at 20 µM; 360,000 tested, 0.59% active;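 active = inhibition at 20 µM, scaled to each plate's controls, above about 33%, limit read from the data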
HNF4A DNA FP: change in binding of human HNF4 alpha to DNA; P41235; HNF4a-FITC DNA binding, fluorescence polarization, 1 h; activity change, % at 10 µM; 360,000 tested, 0.3% active; AID 1224865; in the data active = activity change above about 30%, passing the limit was not always enough
SUMO HTRF inh: blocks human SUMOylation mediated by UBC9; AID 2006; 290,000 tested, 0.36% active; P63279; inhibition, % at 35 µM; HTRF SUMOylation assay, SAE1/SAE2 + UBC9, in vitro; in the data active = inhibition above about 50%, passing the limit was not always enough
CSN inh: blocks human CSN-mediated cullin deneddylation; Purified CSN, SCF-Nedd8-OG deneddylation, fluorescence polarization; inhibition, % at 12.5 µM; 360,000 tested, 0.38% active;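 active = pattern-corrected inhibition above about 35%, with an unprinted fluorescence ratio check between 0.5 and 1.5, limit read from the data, passing the limit was not always enough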
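Assay system: HEK293T-derived human Csn5 enzyme; quantity: 0.24 nM enzyme; medium: Tris/NaCl/DTT buffer, pH 7.5; also added: substrate SCFSkp2-Nedd8OG, 10 nM; doses: 12.5 µM compound; schedule: 90 min reaction at room temperature; signal: FP; read-out: % inhibition of substrate cleavage by Csn5; benchmarks: substrate-only high control, full reaction low control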
TPT1 inh: C. albicans TPT1 enzyme inhibition; recombinant caTPT1, FP RNA substrate dephosphorylation; inhibition, % at 5 µM; 300,000 tested, 0.81% active; AID 1962;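 active = inhibition above the mean of all tested compounds plus 3 SD, set per screening campaign, cut at about 24% in these data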
SENP1 inh: SENP1 (human) catalytic domain inhibition | inhibition, % at 10 µM | 360,000 tested, 0.21% active | Q9P0U3 | recombinant SENP1 catalytic domain, CyPet-SUMO1-YPet FRET cleavage;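 active = inhibition at least 30% at 10 µM, raw YFP signal under a set limit, fluorescence ratio 0.5 to 1.5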
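Test system: human SENP1 catalytic domain; medium: Tris pH 8 buffer plus EDTA, NaCl, BME, BSA, NP40, catalase; incubation: 50 min reaction at room temperature; technique: FRET, CFP and YFP emission; controls: no-enzyme low control and enzyme-plus-DMSO high control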
caTPT1 confirm: TPT1 (C. albicans) inhibition, confirmation; shares compounds with TPT1 inh; AID 2149; 2,400 tested, 74% active; inhibition, % at 5 µM; recombinant caTPT1, fluorescence polarization, RNase T1 coupled;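 active = inhibition above the primary screen limit, the mean inhibition of all tested compounds plus 3 SD, cut at about 25% in these data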
RNase T1 counter: RNase T1 inhibition in TPT1 counter-screen | shares compounds with TPT1 inh | RNase T1 cleavage, fluorescence polarization, 1536-well | inhibition, % at 5 µM | AID 2153 | 2,400 tested, 83% active;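 active = inhibition above the solvent-only control well mean plus 3 SD, limit set per screening run, cut at about 23% in these data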;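 also: inhibitors block cleavage so intact labeled substrate keeps polarization high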
Rpn11 inh conf: confirmation of human proteasome Rpn11 inhibitors. shares compounds with Rpn11 inh. purified human 26S proteasome, Ub4-pepOG fluorescence polarization; proteasome pretreated with epoxomicin. inhibition, % at 20 µM. 1,900 tested, 29% active. AID 602318
MMP-2 inh: counter-screen for RPN11 inhibitors: inhibition of human MMP-2 | inhibition, % at 20 µM | shares compounds with Rpn11 inh | 1,900 tested, 4% active | recombinant MMP-2, FRET peptide cleavage fluorescence;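 also: human MMP-2 activated beforehand with APMA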
Target sequence (P08253 whole entry, looked up): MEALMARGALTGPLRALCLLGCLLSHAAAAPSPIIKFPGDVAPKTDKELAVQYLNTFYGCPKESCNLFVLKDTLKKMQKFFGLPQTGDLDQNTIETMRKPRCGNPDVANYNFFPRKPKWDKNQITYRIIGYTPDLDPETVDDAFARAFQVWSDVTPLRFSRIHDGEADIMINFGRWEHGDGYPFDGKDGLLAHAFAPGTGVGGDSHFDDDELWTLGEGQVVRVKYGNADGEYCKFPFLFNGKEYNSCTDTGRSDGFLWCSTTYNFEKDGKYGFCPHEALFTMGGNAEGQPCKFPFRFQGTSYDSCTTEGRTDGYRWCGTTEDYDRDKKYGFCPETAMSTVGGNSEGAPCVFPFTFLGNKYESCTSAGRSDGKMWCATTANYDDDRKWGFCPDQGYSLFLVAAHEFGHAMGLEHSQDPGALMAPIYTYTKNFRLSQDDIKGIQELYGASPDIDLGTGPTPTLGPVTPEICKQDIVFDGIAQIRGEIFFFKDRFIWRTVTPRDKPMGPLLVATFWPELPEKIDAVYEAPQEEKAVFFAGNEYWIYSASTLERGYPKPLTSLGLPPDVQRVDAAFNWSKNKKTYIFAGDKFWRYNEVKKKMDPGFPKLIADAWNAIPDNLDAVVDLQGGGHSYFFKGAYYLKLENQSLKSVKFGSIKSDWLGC
Thrombin inh: blocks bovine thrombin, flagging nonselective RPN11 hits. shares compounds with Rpn11 inh. AID 602333. inhibition, % at 20 µM. 1,900 tested, 13% active. bovine thrombin cleavage of Ub4-pepOG, fluorescence polarization;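 active = mean inhibition at least 40% at 20 µM, or signal 3 deviations below plate average, so some actives read negative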
Each line names hits and unclear results; the compound was inactive in the other large screens (follow-up assays come after a bar, where shown). This is a sample that favours compounds with a hit; in the whole collection about 1.8% have one here. Rule as the data show it, unless noted: active = inhibition above about 40%; inactive = the rest.

CC(=O)Nc1ccc(S(=O)(=O)N(C)c2ccc(OCC(=O)OCC(=O)NCc3ccco3)cc2)cc1	none
COc1ccc(/C=C2\SC(=S)N(C(C(=O)O)c3ccccc3)C2=O)c(OC)c1 (stereo not given)	Rpn11 inh active, TPT1 inh 27 | caTPT1 confirm 40 | RNase T1 counter 53 | Rpn11 inh conf inactive | MMP-2 inh inactive | Thrombin inh inactive
CCOC(=O)C1=C(C)N=c2s/c(=C\c3ccc(OCC(=O)O)c(OC)c3)c(=O)n2C1c1ccc(OC)cc1 (stereo not given)	Rpn11 inh active, TPT1 inh 25 | caTPT1 confirm 44 | RNase T1 counter 53 | Rpn11 inh conf inactive | MMP-2 inh inactive | Thrombin inh inactive
CNC(=O)c1sc(N2N=C3/C(=C/c4ccccc4)CCCC3C2c2ccccc2)nc1C (stereo not given)	Rpn11 inh active, TPT1 inh 28 | caTPT1 confirm 44 | RNase T1 counter 53 | Rpn11 inh conf inactive | MMP-2 inh inactive | Thrombin inh inactive
COc1ccc(CCNC(=O)COc2ccc(S(=O)(=O)N3CCOCC3)cc2)cc1OC	none
Cc1ccc(S(=O)(=O)Nc2cc(C)cn(Cc3ccc(F)cc3)c2=O)cc1	Rpn11 inh active, TPT1 inh 24 | caTPT1 confirm 36 | RNase T1 counter 47 | Rpn11 inh conf inactive | MMP-2 inh inactive | Thrombin inh 59
Cc1cc(C)cc(NC(=O)CSc2cc(C(=O)c3nccn3C)c3ccccc3n2)c1	none
O=C(CSc1nc2cc(Cl)ccc2s1)c1cc2ccccc2o1	Rpn11 inh active, TPT1 inh 78 | caTPT1 confirm inactive | RNase T1 counter 27 | Rpn11 inh conf 45 | MMP-2 inh inactive | Thrombin inh inactive
CCOC(=O)c1c(C)[nH]c(O)c1C=Nc1ccc(C(F)(F)F)cc1	Rpn11 inh active, TPT1 inh 36 | caTPT1 confirm 30 | RNase T1 counter 40 | Rpn11 inh conf inactive | MMP-2 inh inactive | Thrombin inh inactive
CCOC(=O)C1=C(O)/C(=C\c2cccs2)N=C1C	none
CN1CCc2nc(NC(=O)c3cccc(OC(F)F)c3)sc2C1	Rpn11 inh active, HNF4A DNA FP 49, TPT1 inh 60 | caTPT1 confirm 26 | RNase T1 counter 33 | Rpn11 inh conf inactive | MMP-2 inh inactive | Thrombin inh inactive
Cc1ccc(C(=O)Nc2nc3c(s2)CCCC3)o1	none
COC(=O)C1=C(C)N=c2s/c(=C/c3ccoc3)c(=O)n2C1c1ccccc1 (stereo not given)	Rpn11 inh active, HNF4A DNA FP 45, CSN inh 58, TPT1 inh 58 | caTPT1 confirm 61 | RNase T1 counter 73 | Rpn11 inh conf 48 | MMP-2 inh inactive | Thrombin inh 47
C(=N\NC1=Nc2cccc3cccc1c23)/c1cccnc1	Rpn11 inh active, HNF4A DNA FP 40, TPT1 inh 26 | caTPT1 confirm 41 | RNase T1 counter 56 | Rpn11 inh conf 40 | MMP-2 inh inactive | Thrombin inh inactive
